# Experimental data from ChEMBL document CHEMBL1131090, “Discovery of N-[2-[5-[Amino(imino)methyl]-2-hydroxyphenoxy]-3, 5-difluoro-6-[3-(4, 5-dihydro-1-methyl-1H-imidazol-2-yl)phenoxy]pyridin-4-yl]-N-methylgl y cine (ZK-807834): a potent, selective, and orally active inhibitor of the blood coagulation enzyme factor Xa” (J Med Chem, 1998).
# Assays:
# [1] = Prothrombin time concentration to give a 2-fold extension activity against pooled lyophilized human plasma.; assay type: functional
# Procedure, shortened: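 Prothrombin time was measured in pooled lyophilized human plasma with Thromboplastin IS on an automated coagulation analyzer. The value is the inhibitor concentration that doubles PT.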
# [2] = Inhibitor plasma concentration was measured in dogs on 10 mg/kg oral dosing after 2 hr administration; uM; assay type: ADME, organism-based, Canis lupus familiaris; design: dose 10 mg/kg, route oral; conditions: dog
# Procedure, shortened: (§1)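 Conscious beagles (10–16 kg) were given 10 mg/kg by oral gavage as homogeneous solutions in aqueous acid (n = 3). Plasma inhibitor concentrations were measured at the stated times by an ex vivo FXa inhibition activity assay. For ester/acid pairs, the value is the total ester plus acid concentration.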
# Prothrombin = Prothrombin (Homo sapiens, UniProt P00734); assay: Inhibitory potency was measured against human thrombin
# Procedure, shortened: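 Purified human thrombin (16 nM final) was assayed chromogenically with S-2302 (300 μM final) in 50 mM Tris-HCl pH 7.5, 150 mM NaCl, 2.5 mM CaCl2, 0.1% PEG 6000 at room temperature. Varying inhibitor concentrations were tested at a substrate level equal to Km, assuming a competitive mechanism, to derive Ki.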
# Coagulation factor X = Coagulation factor X (Homo sapiens, UniProt P00742); assay: Inhibitory potency was measured against human coagulation factor X
# [3] = Inhibitor plasma concentration was measured in dogs on 10 mg/kg oral dosing after 1 hr administration; uM; assay type: ADME, organism-based, Canis lupus familiaris; design: dose 10 mg/kg, route oral; conditions: dog; procedure, shortened: as §1
# Serine protease 1 = biological target: T1, Serine protease 1 (Bos taurus, UniProt P00760); assay: Inhibitory potency was measured against bovine trypsin.
# T1 sequence (P00760 whole entry): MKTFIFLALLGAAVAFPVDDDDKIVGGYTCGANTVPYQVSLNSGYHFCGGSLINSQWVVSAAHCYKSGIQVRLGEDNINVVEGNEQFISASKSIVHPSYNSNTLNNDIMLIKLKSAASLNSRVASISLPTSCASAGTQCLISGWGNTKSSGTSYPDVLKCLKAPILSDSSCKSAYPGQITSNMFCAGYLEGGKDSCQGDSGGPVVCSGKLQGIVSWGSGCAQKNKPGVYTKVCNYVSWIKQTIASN
# [4] = plasma concentration was measured against the Nonhuman primates (baboon) using FXa inhibition assay after 3 hr; uM; assay type: ADME, organism-based, Papio
# Procedure, shortened: (§2)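 Baboons received a 10 mg/kg oral dose in 1.5% carboxymethylcellulose plus 1% Tween 80 via nasogastric tube (2–4 animals per compound). Plasma inhibitor concentration was determined at the stated times by FXa inhibition assay.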
# [5] = plasma concentration was measured against the Nonhuman primates (baboon) using FXa inhibition assay after 6 h; uM; assay type: ADME, organism-based, Papio; procedure, shortened: as §2
# [6] = Inhibitor plasma concentration was measured in dogs on 10 mg/kg oral dosing after 4 hr administration; uM; assay type: ADME, organism-based, Canis lupus familiaris; design: dose 10 mg/kg, route oral; conditions: dog; procedure, shortened: as §1
# [7] = plasma concentration was measured against the Nonhuman primates (baboon) using FXa inhibition assay after 2 hr; uM; assay type: ADME, organism-based, Papio; procedure, shortened: as §2
# [8] = plasma concentration was measured against the Nonhuman primates (baboon) using FXa inhibition assay after 1 hr; uM; assay type: ADME, organism-based, Papio; procedure, shortened: as §2
# [9] = plasma concentration was measured against the Nonhuman primates (baboon) using FXa inhibition assay after 4 hr; uM; assay type: ADME, organism-based, Papio; procedure, shortened: as §2
# [10] = plasma concentration was measured against the Nonhuman primates (cynomolgus monkey) using HPLC after 1 hr; uM
# [11] = plasma concentration was measured against the Nonhuman primates (cynomolgus monkey) using HPLC after 4 hr; uM
# [12] = plasma concentration was measured against the Nonhuman primates (cynomolgus monkey) using HPLC after 3 hr; uM
# [13] = plasma concentration was measured against the Nonhuman primates (cynomolgus monkey) using HPLC after 2 hr; uM
# Coagulation factor X, sequence (P00742 41-179 limits assumed): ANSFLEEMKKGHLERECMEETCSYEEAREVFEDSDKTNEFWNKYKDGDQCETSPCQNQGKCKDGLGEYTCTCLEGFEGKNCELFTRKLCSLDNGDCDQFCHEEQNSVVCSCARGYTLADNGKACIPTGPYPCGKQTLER
# Coagulation factor X, sequence (P00742 235-488 limits assumed): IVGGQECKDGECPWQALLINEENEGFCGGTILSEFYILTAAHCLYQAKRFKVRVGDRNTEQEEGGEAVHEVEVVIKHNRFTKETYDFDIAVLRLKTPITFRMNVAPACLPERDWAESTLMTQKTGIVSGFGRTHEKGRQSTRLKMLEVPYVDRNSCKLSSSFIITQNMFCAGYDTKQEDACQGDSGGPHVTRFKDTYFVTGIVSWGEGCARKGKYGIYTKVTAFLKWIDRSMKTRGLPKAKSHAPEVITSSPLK
SMILES,Ki (Prothrombin) [µM],Ki (Coagulation factor X) [µM],Ki (Serine protease 1) [µM],other results
CN(C)C(=O)c1cccc(Oc2nc(Oc3cc(C(=N)N)ccc3O)c(F)c(OC3CCN(CC(=O)O)CC3)c2F)c1,0.192,0.00065,0.77,PT extension [1]: 850 nM; concentration at 2 h [2]: 100 nM; concentration at 1 h [3]: 300 nM
N=C(N)c1ccc(Oc2cccc(Oc3ccc(C(=N)N)cc3)n2)cc1,0.55,0.4,2.8,
Cn1ccnc1-c1cccc(Oc2cc(C(=O)O)cc(Oc3cc(C(=N)N)ccc3O)n2)c1,0.18,0.009,0.66,
N=C(N)c1ccc(O)c(Oc2cc(C(=O)O)cc(Oc3cccc(-n4ccnc4)c3)n2)c1,1.4,0.026,1.2,
COc1ccc(C(=N)N)cc1Oc1nc(Oc2cccc(C(=O)N(C)C)c2)c(F)c(C)c1F,> 5,0.74,4.3,
Cc1c(F)c(Oc2cccc(CN(C)C)c2)nc(Oc2cccc(C(=N)N)c2)c1F,22,0.64,,
N=C(N)c1ccc(O)c(Oc2cc(C(=O)O)cc(Oc3cccc(C4=NCCN4)c3)n2)c1,> 5,0.085,1.4,
N=C(N)c1ccc(Oc2cccc(Oc3cccc(C(=N)N)c3)n2)cc1,1.2,0.13,1.9,
CCOC(=O)[C@@H]1C[C@@H](Oc2c(F)c(Oc3cccc(C4=NCCN4C)c3)nc(Oc3cc(C(=N)N)ccc3O)c2F)CN1,0.14,0.00043,0.33,concentration at 3 h [4]: 600 nM; PT extension [1]: 300 nM; concentration at 2 h [2]: 3400 nM; concentration at 6 h [5]: 300 nM; concentration at 4 h [6]: 2600 nM; concentration at 2 h [7]: 300 nM; concentration at 1 h [8]: 200 nM; concentration at 1 h [3]: 3500 nM; concentration at 4 h [9]: 500 nM
CCOC(=O)CN1CCC(Oc2c(F)c(Oc3cccc(C4=NCCN4C)c3)nc(Oc3cc(C(=N)N)ccc3O)c2F)CC1,0.19,0.00031,0.3,PT extension [1]: 240 nM; concentration at 2 h [2]: 300 nM; concentration at 4 h [6]: 200 nM; concentration at 1 h [3]: 300 nM
CN1CCN=C1c1cccc(Oc2nc(Oc3cc(C(=N)N)ccc3O)c(F)c(O[C@H]3CN[C@H](C(=O)O)C3)c2F)c1,0.25,0.00033,0.31,PT extension [1]: 670 nM; concentration at 2 h [2]: 2200 nM; concentration at 4 h [6]: 800 nM; concentration at 1 h [3]: 3200 nM
CN1CCN=C1c1cccc(Oc2nc(Oc3cc(C(=N)N)ccc3O)c(F)c(OC3CCN(CC(=O)O)CC3)c2F)c1,0.125,0.00024,0.33,concentration at 3 h [4]: 100 nM; PT extension [1]: 220 nM; concentration at 2 h [2]: 3800 nM; concentration at 6 h [5]: 700 nM; concentration at 4 h [6]: 1200 nM; concentration at 1 h [8]: 100 nM; concentration at 1 h [3]: 5500 nM; concentration at 4 h [9]: 200 nM; concentration at 1 h [10]: 100 nM
CCOC(=O)[C@@H]1C[C@@H](Oc2c(F)c(Oc3cccc(C(=O)N(C)C)c3)nc(Oc3cc(C(=N)N)ccc3O)c2F)CN1,0.28,0.00071,0.74,PT extension [1]: 1400 nM; concentration at 2 h [2]: 200 nM; concentration at 4 h [6]: 100 nM; concentration at 1 h [3]: 300 nM
CCOC(=O)CN(C)c1c(F)c(Oc2cccc(C3=NCCN3C)c2)nc(Oc2cc(C(=N)N)ccc2O)c1F,0.63,0.00026,0.24,PT extension [1]: 630 nM; concentration at 2 h [2]: 200 nM; concentration at 4 h [6]: 100 nM; concentration at 1 h [3]: 200 nM
Cc1c(F)c(Oc2cccc(C(=O)N(C)C)c2)nc(Oc2cc(C(=N)N)ccc2O)c1F,1.1,,1.1,
N=C(N)c1cccc(Oc2nc(Oc3cccc(C(=N)N)c3)c(F)cc2F)c1,37,0.024,1.2,

SMILES,Ki (Prothrombin) [µM],Ki (Coagulation factor X) [µM],Ki (Serine protease 1) [µM],other results
N=C(N)c1cccc(Oc2cc(C(=O)O)cc(Oc3cccc(C(=N)N)c3)n2)c1,27,0.059,0.57,
N=C(N)c1cccc(Oc2nc(Oc3cccc(C(=N)N)c3)c(Cl)cc2Cl)c1,> 5,0.13,2.1,
Cc1c(F)c(Oc2cccc(C(=N)N)c2)nc(Oc2cccc(C(=N)N)c2)c1F,22,0.013,0.81,
N=C(N)c1ccc(Oc2nc(Oc3ccc(C(=N)N)cc3)c(Cl)cc2Cl)cc1,1.4,0.62,2.7,
N=C(N)c1cccc(Oc2cccc(Oc3cccc(C(=N)N)c3)n2)c1,14,0.053,1.1,
N=C(N)c1ccc(/C=C2/CCCC/C(=C/c3ccc(C(=N)N)cc3)C2=O)cc1,,0.00066,0.033,
Cc1c(F)c(Oc2cccc(C(=N)N)c2)nc(Oc2cccc(C(=O)N(C)C)c2)c1F,15,0.08,2.7,
CN(C)C(=O)c1cccc(Oc2nc(Oc3cc(C(=N)N)ccc3O)c(F)c(N(C)CC(=O)O)c2F)c1,4.5,0.00041,1.1,PT extension [1]: 1000 nM; concentration at 2 h [2]: 400 nM; concentration at 1 h [3]: 300 nM
CN(C)C(=O)c1cccc(Oc2cc(C(=O)O)cc(Oc3cc(C(=N)N)ccc3O)n2)c1,1.1,0.0039,0.3,
CNC(=O)c1cccc(Oc2nc(Oc3cccc(C(=N)N)c3)c(F)c(C)c2F)c1,,1.3,,
Cc1c(F)c(Oc2cccc(C(=O)N(C)C)c2)nc(Oc2cc(C(=N)N)ccc2N)c1F,2.3,0.014,0.55,
Cc1c(F)c(Oc2cccc(C(=N)N)c2)nc(Oc2cccc(C(N)=O)c2)c1F,> 5,0.28,> 5,
Cc1c(F)c(Oc2ccccc2)nc(Oc2cccc(C(=N)N)c2)c1F,> 5,> 5,,
Cc1c(F)c(Oc2cccc(C(=N)N)c2)nc(Oc2cccc(N(C)C)c2)c1F,2.6,0.16,1.9,
CN1CCN=C1c1cccc(Oc2cc(C(=O)O)cc(Oc3cc(C(=N)N)ccc3O)n2)c1,0.81,0.0024,0.22,
CN1CCN=C1c1cccc(Oc2nc(Oc3cc(C(=N)N)ccc3O)c(F)c(N(C)CC(=O)O)c2F)c1 [FIDEXABAN],2,,0.28,concentration at 3 h [4]: 900 nM; PT extension [1]: 230 nM; concentration at 2 h [2]: 2100 nM; concentration at 6 h [5]: 1000 nM; concentration at 4 h [6]: 700 nM; concentration at 4 h [11]: 1200 nM; concentration at 2 h [7]: 600 nM; concentration at 1 h [8]: 300 nM; concentration at 1 h [3]: 3000 nM; concentration at 3 h [12]: 700 nM; concentration at 4 h [9]: 1100 nM; concentration at 2 h [13]: 500 nM; concentration at 1 h [10]: 200 nM
